Among the data in ChEMBL document CHEMBL1821580, “Design, synthesis and bioevaluation of novel candidate selective estrogen receptor modulators” (Eur J Med Chem, 2011) are IC50 and Activity values, retold here.

One assay concerns L1210. Nature of the assay: Cytostatic activity against mouse L1210 cells after 2 days by coulter counter assay. The assay is classed as functional, cell-based. The conditions noted are these: L1210, 48 h. An outline of the steps:
(§1)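 Tumor cells seeded in 96-well plates and exposed to a range of compound concentrations. Exposure was 2 days for L1210 and 3 days for Molt4/C8 and CEM. Cell number was counted on a Coulter particle counter. IC50 is the concentration inhibiting proliferation by 50%. Run in triplicate.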

For another assay, the system named is MOLT-4. The assay is described as follows: Cytostatic activity against human Molt4/C8 cells after 3 days by coulter counter assay. Conditions: MOLT-4, 72 h. Type of assay: functional, cell-based. A digest of the protocol: as §1
Another assay deals with CCRF-CEM. The assay is described as follows: Cytostatic activity against human CEM cells after 3 days by coulter counter assay. Type of assay: functional, cell-based. Conditions: 72 h. A digest of the protocol:
as §1

Another assay concerns MCF7. The assay is described as follows: Cytotoxicity activity against human MCF7 cells by MTS assay. Type of assay: functional, cell-based. An outline of the steps: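 MCF-7 cells in DMEM with 10% heat-inactivated FBS, seeded at 30,000 cells/well in 24-well plates. After compound treatment, viability was read by MTS assay (CellTiter 96 AQueous). Run in triplicate.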
Assay [1] addresses T1, Estrogen receptor (Homo sapiens) (UniProt P03372).
T1 sequence (whole entry): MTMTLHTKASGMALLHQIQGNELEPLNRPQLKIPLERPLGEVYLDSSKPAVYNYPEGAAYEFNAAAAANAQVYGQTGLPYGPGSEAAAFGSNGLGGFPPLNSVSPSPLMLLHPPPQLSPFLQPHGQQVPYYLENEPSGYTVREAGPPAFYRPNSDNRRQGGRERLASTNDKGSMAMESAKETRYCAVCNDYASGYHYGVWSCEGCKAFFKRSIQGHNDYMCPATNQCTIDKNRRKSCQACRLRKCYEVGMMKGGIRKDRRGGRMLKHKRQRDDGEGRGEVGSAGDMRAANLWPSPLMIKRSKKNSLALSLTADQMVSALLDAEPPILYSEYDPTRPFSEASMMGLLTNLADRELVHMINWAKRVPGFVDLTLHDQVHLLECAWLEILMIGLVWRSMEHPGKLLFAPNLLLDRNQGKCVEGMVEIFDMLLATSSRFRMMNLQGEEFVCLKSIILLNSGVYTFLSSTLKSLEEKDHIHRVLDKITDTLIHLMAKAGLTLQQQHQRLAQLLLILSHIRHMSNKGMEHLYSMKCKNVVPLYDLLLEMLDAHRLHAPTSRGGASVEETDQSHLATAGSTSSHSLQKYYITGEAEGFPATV
Nature of the assay: Binding affinity to estrogen receptor alpha in human MCF7 cells assessed as NR peptide-ERalpha complex formation at 25 uM by colorimetric ELISA. Type of assay: cell-based. On the technique in general: In an ELISA, binding on a coated surface is turned into a signal by an enzyme label.

Assay [2] has as its target T1, Estrogen receptor (Homo sapiens). The assay is described as follows: Binding affinity to estrogen receptor alpha in human MCF7 cells assessed as NR peptide-ERalpha complex formation at 2.5 uM by colorimetric ELISA. Type of assay: cell-based.

Each structure is given as a SMILES string. Calls of active or inactive are those of the source. No cut-off for these calls is given here.

A word on the IC50: it is the concentration needed to halve the response being measured. For `Oc1ccc2ccccc2c1C(c1ccccc1)N1CCC(O)CC1` (configuration not stated), the IC50 in the assay on L1210 came to 50 µM; in the assay on MOLT-4 it was 43 µM; in the assay with CCRF-CEM, 36 µM.
In the same order, the values of `COc1ccc(C(c2c(O)ccc3ccccc23)N2CCC(O)CC2)cc1` (configuration not stated) are 42 µM, 35 µM and 14 µM.
In the same order, the values of `Oc1ccc2ccccc2c1C(c1ccc(Cl)c(Cl)c1)N1CCC(O)CC1` (configuration not stated) are 43 µM, 36 µM and 17 µM.
As for `CC(=O)OC1CCN(C(c2ccc3c(c2)OCO3)c2c(O)ccc3ccccc23)CC1` (configuration not stated), the IC50 in the assay with L1210 came to 48 µM; in the assay with MOLT-4, 69 µM; with CCRF-CEM, 51 µM.
For `CC(=O)OC1CCN(C(c2ccccn2)c2c(O)ccc3ccccc23)CC1` (configuration not stated), in that order: 92 µM, 49 µM and 55 µM.
Molecule `CN(C)CCOc1ccc(Cc2c(O)ccc3ccccc23)cc1` registered an IC50 in the assay with MCF7 of 10.2 µM.
On the same count and under the same terms, under `CCN(CC)CCOc1ccc(Cc2c(O)ccc3ccccc23)cc1` stands 6.2 µM.
The same measure, in the same setting: under `CC(C)N(CCOc1ccc(Cc2c(O)ccc3ccccc23)cc1)C(C)C` stands 7.54 µM; under `Oc1ccc2ccccc2c1Cc1ccc(OCCN2CCCC2)cc1`, 6.71 µM.
On the same count and under the same terms, under `Oc1ccc2ccccc2c1Cc1ccc(OCCN2CCCCC2)cc1` stands 6.82 µM.
As for `Oc1ccc2ccccc2c1Cc1ccc(OCCN2CCOCC2)cc1`, the IC50 in the assay with MCF7 is > 25 µM.
In the case of `CC1CCN(CCOc2ccc(Cc3c(O)ccc4ccccc34)cc2)CC1`, inhibition in the assay with MCF7 was half-maximal at 4.38 µM (IC50). Also, the outcome in assay [1] and in assay [2] was Active.
With `Oc1ccc2ccccc2c1Cc1ccc(OCCN2CCCCCC2)cc1`, in the assay with MCF7, the IC50 came out at 6.21 µM.
Still for that read-out and setting: under `CN(C)CCOc1ccc(C(c2c(O)ccc3ccccc23)N2CCC(O)CC2)cc1` (racemic) stands 22.6 µM; under `CCN(CC)CCOc1ccc(C(c2c(O)ccc3ccccc23)N2CCC(O)CC2)cc1` (racemic), 19 µM.
Same read-out and setting: under `CC(C)N(CCOc1ccc(C(c2c(O)ccc3ccccc23)N2CCC(O)CC2)cc1)C(C)C` (racemic) stands 52.3 µM; under `Oc1ccc2ccccc2c1C(c1ccc(OCCN2CCCC2)cc1)N1CCC(O)CC1` (racemic), 37.5 µM; under `Oc1ccc2ccccc2c1C(c1ccc(OCCN2CCCCC2)cc1)N1CCC(O)CC1` (racemic), 36.4 µM.
`Oc1ccc2ccccc2c1C(c1ccc(OCCN2CCOCC2)cc1)N1CCC(O)CC1` (racemic): in the assay with MCF7, the IC50 worked out at 424 µM.
Consider `Oc1ccc2ccccc2c1C(c1ccncc1)N1CCC(O)CC1` (single isomer, unassigned; (+)), for which the IC50 in the assay on L1210 stood at 154 µM; in the assay on MOLT-4, 107 µM; in the assay with CCRF-CEM, 133 µM.
As for `Oc1ccc2ccccc2c1C(c1ccccn1)N1CCC(O)CC1` (single isomer, unassigned; (+)), the IC50 in the assay on L1210 was found to be 118 µM; in the assay with MOLT-4, 52 µM; in the assay on CCRF-CEM, 54 µM.
For `CC(=O)OC1CCN(C(c2ccccc2)c2c(O)ccc3ccccc23)CC1` (single isomer, unassigned; (+)), in that order: 58 µM, 38 µM and 31 µM.
For `CC(=O)OC1CCN(C(c2ccc(F)cc2)c2c(O)ccc3ccccc23)CC1` (single isomer, unassigned; (+)), in that order: 45 µM, 40 µM and 27 µM.
As to `CC(=O)OC1CCN(C(c2ccc(Cl)cc2)c2c(O)ccc3ccccc23)CC1` (single isomer, unassigned; (+)), the figures for the half-maximal inhibitory concentration (IC50) in the assay on L1210, with MOLT-4 and in the assay with CCRF-CEM were 41 µM, 35 µM and 28 µM, respectively.
In the same order, the values of `CC(=O)OC1CCN(C(c2ccc(C)cc2)c2c(O)ccc3ccccc23)CC1` (single isomer, unassigned; (+)) are 45 µM, 47 µM and 35 µM.
For `COc1ccc(C(c2c(O)ccc3ccccc23)N2CCC(OC(C)=O)CC2)cc1` (single isomer, unassigned; (+)), in that order: 43 µM, 42 µM and 22 µM.
Take `CC(=O)OC1CCN(C(c2ccc(Cl)c(Cl)c2)c2c(O)ccc3ccccc23)CC1` (single isomer, unassigned; (+)): the IC50 in the assay on L1210 was determined as 31 µM; in the assay on MOLT-4, 34 µM; in the assay with CCRF-CEM it was 15 µM.
In the case of `COc1ccc(C(c2c(O)ccc3ccccc23)N2CCC(OC(C)=O)CC2)cc1OC` (single isomer, unassigned; (+)), the half-maximal inhibitory concentration (IC50) in the assay with L1210 worked out at 48 µM; in the assay on MOLT-4, 12 µM; with CCRF-CEM, 24 µM.
As for `Oc1ccc2ccccc2c1C(c1ccc(F)cc1)N1CCC(O)CC1` (single isomer, unassigned; (-)), the IC50 in the assay with L1210 amounted to 44 µM; with MOLT-4 it was 41 µM; in the assay with CCRF-CEM, 24 µM.
For `Oc1ccc2ccccc2c1C(c1ccc(Cl)cc1)N1CCC(O)CC1` (single isomer, unassigned; (-)), in that order: 46 µM, 33 µM and 19 µM.
In the same order, the values of `Cc1ccc(C(c2c(O)ccc3ccccc23)N2CCC(O)CC2)cc1` (single isomer, unassigned; (-)) are 44 µM, 39 µM and 29 µM.
Take `COc1ccc(C(c2c(O)ccc3ccccc23)N2CCC(O)CC2)cc1OC` (single isomer, unassigned; (-)): the IC50 in the assay with L1210 was determined as 50 µM; with MOLT-4, 18 µM; in the assay with CCRF-CEM, 25 µM.
For `Oc1ccc2ccccc2c1C(c1ccc2c(c1)OCO2)N1CCC(O)CC1` (single isomer, unassigned; (-)), in that order: 45 µM, 44 µM and 37 µM.
Turning to `CC(=O)OC1CCN(C(c2ccncc2)c2c(O)ccc3ccccc23)CC1` (single isomer, unassigned; (-)), the IC50 stood at 80 µM in the assay with L1210, 59 µM in the assay on MOLT-4 and 79 µM with CCRF-CEM.
In the assay with MCF7, `CC/C(=C(\c1ccccc1)c1ccc(OCCN(C)C)cc1)c1ccccc1` [TAMOXIFEN] registered an IC50 of 31 µM.
